Results on 3 molecules are retold here after ChEMBL document CHEMBL4257495, “Crystallomycin revisited after 60 years: aspartocins B and C” (2018).

Experiment [1] concerns Staphylococcus aureus. Briefly: Antibacterial activity against methicillin-resistant Staphylococcus aureus 88 by broth microdilution method. It is filed as functional. The procedure, abridged:
(§1)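 MIC by broth microdilution following CLSI guidelines, run in medium without added Ca2+ and with Ca2+ ions supplemented (level not given). Reference strains came from the Tarasevich State Research Institution collection of pathogenic microorganisms. Clinical MRSA/MRSE isolates came from the Russia Research Institute for Antibiotics Culture Collection.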

Experiment [2] concerns Staphylococcus aureus. Briefly: Antibacterial activity against methicillin-resistant Staphylococcus aureus 86 by broth microdilution method. It is filed as functional. In short, it runs like this:
as §1

Experiment [3] relates to Staphylococcus epidermidis. Briefly: Antibacterial activity against methicillin-resistant Staphylococcus epidermidis C2001 by broth microdilution method. The experiment is classed as functional. The procedure, abridged:
as §1
For orientation: Broth dilution looks for growth in wells or tubes with falling amounts of substance.

In experiment [4] the test system is Staphylococcus aureus. Briefly: Antibacterial activity against methicillin-resistant Staphylococcus aureus 17 by broth microdilution method. The experiment is classed as functional. The procedure, abridged: as §1
Experiment [5] concerns Staphylococcus aureus. Briefly: Antibacterial activity against methicillin-resistant Staphylococcus aureus 71001 by broth microdilution method. It is filed as functional. In short, it runs like this:
as §1

The test system of experiment [6] is Staphylococcus aureus. Briefly: Antibacterial activity against Staphylococcus aureus ATCC 29213 by broth microdilution method. The experiment is classed as functional. In short, it runs like this: as §1
In experiment [7] the test system is Enterococcus faecalis. Put plainly: Antibacterial activity against Enterococcus faecalis ATCC 29212 by broth microdilution method. The experiment is classed as functional. In short, it runs like this:
as §1

The test system of experiment [8] is Enterococcus gallinarum. Briefly: Antibacterial activity against Enterococcus gallinarum VP4147 by broth microdilution method. It is filed as functional.
Experiment [9] deals with Staphylococcus epidermidis. Briefly: Antibacterial activity against methicillin-resistant Staphylococcus epidermidis 004-T1 by broth microdilution method. It is filed as functional. The procedure, abridged: as §1
Experiment [10] has as its system Staphylococcus epidermidis. Briefly: Antibacterial activity against methicillin-resistant Staphylococcus epidermidis 20459 by broth microdilution method. The experiment is classed as functional. The procedure, abridged:
as §1

Experiment [11] relates to Staphylococcus aureus. Briefly: Antibacterial activity against methicillin-resistant Staphylococcus aureus 20450 by broth microdilution method. The experiment is classed as functional. The procedure, abridged: as §1
Experiment [12] has as its system Staphylococcus aureus. Briefly: Antibacterial activity against methicillin-resistant Staphylococcus aureus 17 in presence of Ca2+ by broth microdilution method. The experiment is classed as functional. The procedure, abridged:
as §1

Experiment [13] relates to Enterococcus gallinarum. Put plainly: Ratio of MIC for Enterococcus gallinarum VP4147 in absence of Ca2+ to MIC for Enterococcus gallinarum VP4147 in presence of Ca2+. It is filed as functional.
In another experiment the test system is Aspergillus niger. Put plainly: Antifungal activity against Aspergillus niger ATCC 16404. It is filed as functional, organism-based.
The subject of experiment [14] is Staphylococcus aureus. Briefly: Ratio of MIC for Staphylococcus aureus ATCC 29213 in absence of Ca2+ to MIC for Staphylococcus aureus ATCC 29213 in presence of Ca2+. It is filed as functional.
The test system of experiment [15] is Staphylococcus epidermidis. Put plainly: Ratio of MIC for methicillin-resistant Staphylococcus epidermidis 004-T1 in absence of Ca2+ to MIC for methicillin-resistant Staphylococcus epidermidis 004-T1 in presence of Ca2+. It is filed as functional.
For experiment [16], the system named is Staphylococcus aureus. Put plainly: Antibacterial activity against Staphylococcus aureus ATCC 29213 in presence of Ca2+ by broth microdilution method. The experiment is classed as functional. In short, it runs like this: as §1
In the next experiment the test system is Escherichia coli. Briefly: Antibacterial activity against Escherichia coli ATCC 25922. It is filed as functional, organism-based. In short, it runs like this:
as §1

For experiment [17], the system named is Staphylococcus aureus. Briefly: Antibacterial activity against methicillin-resistant Staphylococcus aureus 86 in presence of Ca2+ by broth microdilution method. The experiment is classed as functional. In short, it runs like this: as §1
The test system of experiment [18] is Staphylococcus epidermidis. Put plainly: Ratio of MIC for methicillin-resistant Staphylococcus epidermidis C2001 in absence of Ca2+ to MIC for methicillin-resistant Staphylococcus epidermidis C2001 in presence of Ca2+. It is filed as functional.
The subject of experiment [19] is Enterococcus gallinarum. Put plainly: Antibacterial activity against Enterococcus gallinarum VP4147 in presence of Ca2+ by broth microdilution method. It is filed as functional.
Experiment [20] concerns Staphylococcus aureus. Put plainly: Antibacterial activity against methicillin-resistant Staphylococcus aureus 88 in presence of Ca2+ by broth microdilution method. It is filed as functional. In short, it runs like this: as §1
For experiment [21], the system named is Staphylococcus aureus. Briefly: Antibacterial activity against methicillin-resistant Staphylococcus aureus 20450 in presence of Ca2+ by broth microdilution method. It is filed as functional. The procedure, abridged:
as §1

The test system of experiment [22] is Staphylococcus aureus. Briefly: Antibacterial activity against methicillin-resistant Staphylococcus aureus 71001 in presence of Ca2+ by broth microdilution method. The experiment is classed as functional. The procedure, abridged: as §1
Experiment [23] deals with Enterococcus faecalis. Briefly: Ratio of MIC for Enterococcus faecalis ATCC 29212 in absence of Ca2+ to MIC for Enterococcus faecalis ATCC 29212 in presence of Ca2+. The experiment is classed as functional.
Experiment [24] concerns Staphylococcus epidermidis. Briefly: Antibacterial activity against methicillin-resistant Staphylococcus epidermidis C2001 in presence of Ca2+ by broth microdilution method. The experiment is classed as functional. The procedure, abridged: as §1
The subject of another experiment is Candida albicans. Put plainly: Antifungal activity against Candida albicans ATCC 14053. It is filed as functional, organism-based.
In experiment [25] the test system is Staphylococcus epidermidis. Briefly: Antibacterial activity against methicillin-resistant Staphylococcus epidermidis 20459 in presence of Ca2+ by broth microdilution method. It is filed as functional. In short, it runs like this: as §1
The test system of experiment [26] is Enterococcus faecalis. Put plainly: Antibacterial activity against Enterococcus faecalis ATCC 29212 in presence of Ca2+ by broth microdilution method. It is filed as functional.
Experiment [27] concerns Staphylococcus epidermidis. Put plainly: Antibacterial activity against methicillin-resistant Staphylococcus epidermidis 004-T1 in presence of Ca2+ by broth microdilution method. It is filed as functional. In short, it runs like this: as §1

Values after ≈ are worked out from the molar mass of the structure shown. Active and inactive are the calls of the source. The rule behind the calls is not given here.

On to `CCCCCCCCCC(=O)N[C@@H](Cc1c[nH]c2ccccc12)C(=O)N[C@@H](CC(N)=O)C(=O)N[C@@H](CC(=O)O)C(=O)N[C@@H]1C(=O)NCC(=O)N[C@@H](CCCN)C(=O)N[C@@H](CC(=O)O)C(=O)N[C@H](C)C(=O)N[C@@H](CC(=O)O)C(=O)NCC(=O)N[C@H](CO)C(=O)N[C@@H]([C@H](C)CC(=O)O)C(=O)N[C@@H](CC(=O)c2ccccc2N)C(=O)O[C@@H]1C` [DAPTOMYCIN], for which the MIC was 0.5 to 1 mg/L (≈ 0.309 to 0.617 µM) in the experiment on Staphylococcus aureus [1]; 1 mg/L (≈ 0.617 µM) in the experiment with Staphylococcus aureus [2]; 1 mg/L (≈ 0.617 µM) in experiment [3]; 2 mg/L (≈ 1.23 µM) against Staphylococcus aureus [4]; 0.5 to 1 mg/L (≈ 0.309 to 0.617 µM) in the experiment with Staphylococcus aureus [5]; 0.5 mg/L (≈ 0.309 µM) against Staphylococcus aureus [6]. The MIC came out at 4 mg/L (≈ 2.47 µM) in the experiment with Enterococcus faecalis [7]; 8 mg/L (≈ 4.94 µM) against Enterococcus gallinarum [8]; 1 mg/L (≈ 0.617 µM) in [9]; 1 mg/L (≈ 0.617 µM) in [10]; 1 mg/L (≈ 0.617 µM) in the experiment with Staphylococcus aureus [11].

Regarding `CCC(C)CCCCCCC/C=C\CC(=O)N[C@@H](CC(=O)O)C(=O)N[C@@H]1C(=O)N2CCCC[C@@H]2C(=O)N[C@@H]([C@H](C)C(=O)O)C(=O)N[C@@H](CC(=O)O)C(=O)NCC(=O)N[C@@H](CC(=O)O)C(=O)NCC(=O)N[C@H](C(C)N)C(=O)N[C@@H](C(C)C)C(=O)N2CCC[C@H]2C(=O)N[C@@H]1C` (some centres undefined), the minimum inhibitory concentration (MIC) in the experiment with Staphylococcus aureus [12] was 4 mg/L; in the experiment on Staphylococcus aureus [16], 2 mg/L; with Staphylococcus aureus [17], 2 mg/L; against Staphylococcus aureus [1], 8 mg/L (≈ 6.07 µM); in the experiment with Enterococcus gallinarum [19], 4 to 8 mg/L; in the experiment with Staphylococcus aureus [20] it was 2 mg/L. Further, the minimum inhibitory concentration (MIC) was 1 to 2 mg/L with Staphylococcus aureus [21]; 8 mg/L (≈ 6.07 µM) with Staphylococcus aureus [2]; 4 to 8 mg/L (≈ 3.03 to 6.07 µM) in [3]; 8 mg/L (≈ 6.07 µM) in the experiment on Staphylococcus aureus [4]; 8 mg/L (≈ 6.07 µM) in the experiment with Staphylococcus aureus [5]; 2 mg/L in the experiment on Staphylococcus aureus [22]. In addition, the minimal inhibitory concentration (MIC) is 2 mg/L in experiment [24]; 4 to 8 mg/L (≈ 3.03 to 6.07 µM) with Staphylococcus aureus [6]; 16 mg/L (≈ 12.1 µM) with Enterococcus faecalis [7]; 16 mg/L (≈ 12.1 µM) in the experiment on Enterococcus gallinarum [8]; 16 mg/L (≈ 12.1 µM) in experiment [9]; 4 mg/L in experiment [25]. The MIC in the experiment on Enterococcus faecalis [26] was 8 mg/L; in experiment [27], 4 mg/L; in the experiment on Staphylococcus aureus [11], 8 mg/L (≈ 6.07 µM). For the same molecule, the Ratio (in the experiment on Enterococcus gallinarum [13]; in the experiment on Staphylococcus aureus [14]; in [15]; in experiment [18]; in the experiment on Enterococcus faecalis [23]) was 2 - 8 throughout. Further, the outcome in the experiment on Aspergillus niger, in the experiment on Escherichia coli and in the experiment on Candida albicans was inactive.

With `CC(C)CCCCCCC/C=C/CC(=O)N[C@@H](CC(=O)O)C(=O)N[C@@H]1C(=O)N2CCCC[C@@H]2C(=O)N[C@@H]([C@H](C)C(=O)O)C(=O)N[C@@H](CC(=O)O)C(=O)NCC(=O)N[C@@H](CC(=O)O)C(=O)NCC(=O)N[C@H](C(C)N)C(=O)N[C@@H](C(C)C)C(=O)N2CCC[C@H]2C(=O)N[C@@H]1C` (some centres undefined), the minimum inhibitory concentration (MIC) with Staphylococcus aureus [12] was 4 mg/L; in the experiment with Staphylococcus aureus [16], 4 mg/L; in the experiment on Staphylococcus aureus [17] it was 4 mg/L; against Staphylococcus aureus [1], 16 mg/L (≈ 12.3 µM); in the experiment on Enterococcus gallinarum [19] it was 4 to 8 mg/L; with Staphylococcus aureus [20], 4 mg/L. Further, the MIC with Staphylococcus aureus [21] turned out to be 2 mg/L; against Staphylococcus aureus [2], 16 mg/L (≈ 12.3 µM); in [3], 16 mg/L (≈ 12.3 µM); in the experiment on Staphylococcus aureus [5] it was 16 mg/L (≈ 12.3 µM); in the experiment on Staphylococcus aureus [22], 4 mg/L; in experiment [24] it was 4 mg/L. Also, the MIC in the experiment with Staphylococcus aureus [6] came to 16 mg/L (≈ 12.3 µM); in [9] it was 32 mg/L (≈ 24.5 µM); in experiment [25], 4 mg/L; in the experiment on Enterococcus faecalis [26], 8 mg/L; in experiment [27], 4 mg/L; with Staphylococcus aureus [11], 16 mg/L (≈ 12.3 µM). The outcome in the experiment on Aspergillus niger, in the experiment with Escherichia coli and in the experiment on Candida albicans was inactive. The Ratio (with Staphylococcus aureus [14]; in experiment [15]; in experiment [18]) was 2 - 8 in each case.

What is called MIC is the least concentration at which growth counts as inhibited.
